ChEMBL document CHEMBL1641397, “Camphoratins A-J, potent cytotoxic and anti-inflammatory triterpenoids from the fruiting body of Taiwanofungus camphoratus” (J Nat Prod, 2010)

Key:
BV-2 [1] = assay: Antiinflammatory activity in mouse BV2 cells assessed as inhibition of NOX-dependent ROS production up to 50 uM; format: functional, cell-based
KB [2] = assay: Cytotoxicity against human KB cells after 3 days by sulforhodamine B assay; format: functional, cell-based
BV-2 [3] = assay: Antiinflammatory activity in mouse BV2 cells assessed as inhibition of LPS-induced iNOS-dependent nitrite production after 24 hrs by Griess method; format: functional, cell-based
[4] = Antiinflammatory activity in human PMNC cells assessed as inhibition of fMLP-induced NOX-dependent ROS production up to 50 uM; format: functional, cell-based
[5] = Cytotoxicity against human KBVIN cells after 3 days by sulforhodamine B assay; format: functional, cell-based
Outline: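 KB and vincristine-selected KB-VIN grown in RPMI-1640 with 25 mM HEPES and 10% FBS at 37 °C. KB-VIN challenged with 0.5 μg/mL vincristine every two weeks, drug withdrawn at least one day before use. Seeded at 5000 cells/well, compounds at 20 down to 0.16 μM for 3 days. TCA fixation, SRB stain, absorbance at 562 nm. EC50 interpolated, average of at least two independent determinations.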

KB [6] = assay: Cytotoxicity against human KB cells at 20 uM after 3 days by sulforhodamine B assay; format: functional, cell-based
Outline: (§1)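 KB or KB-VIN cells (KB-VIN held under intermittent 0.5 μg/mL vincristine, withdrawn at least one day before use). Seeded at 5000 cells/well and exposed to compound at 20 μM for 3 days. Cells fixed with TCA, stained with SRB, absorbance read at 562 nm. Value is % inhibition of growth versus untreated cells.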

[7] = Cytotoxicity against human KBVIN cells at 20 uM after 3 days by sulforhodamine B assay; format: functional; settings: 72 h; outline: as §1
[8] = Mus musculus, BV-2, read-out: IC50
[9] = Homo sapiens, KB, 72 h, read-out: EC50
[10] = Mus musculus, BV-2, 24 h, read-out: IC50
[11] = Homo sapiens, PMNC, read-out: IC50
[12] = Homo sapiens, KBVIN, 72 h, read-out: EC50

Structure (SMILES) | EC50 (KB [2]; [9]) | IC50 (BV-2 [3]; [10]) | IC50 [4, 11] | EC50 [5, 12] | IC50 (BV-2 [1]; bv-2) | EC50 ([5]; kbvin) | further results
C=C(CC[C@@H](C)[C@H]1CC[C@H]2C3=C(C(=O)C[C@]12C)[C@@]1(C)CCC(=O)[C@@H](C)[C@@H]1CC3)C(C)C(=O)O (stereo not given in full) [ANTCIN A] | 4.9 µM | 4.1 µM | 29.2 µM | 10 µM |  |  | IC50 (BV-2 [1]; [8]): 45.9 µM
C=C(CC[C@@H](C)[C@H]1CC[C@H]2C3=C(C(=O)C[C@]12C)[C@@]1(C)CC[C@@H](O)[C@](C)(O)[C@@H]1C[C@@H]3O)C(C)C(=O)O (stereo not given in full) [ANTCIN K] |  |  | 47.2 µM |  | Not Active | Not Active | EC50 (KB [2]; kb): Not Active; IC50 (BV-2 [3]; bv-2): Not Active
C=C(CC[C@@H](C)[C@H]1CC[C@H]2C3=C(C(=O)[C@H](O)[C@]12C)[C@@]1(C)CC[C@@H](O)[C@@H](C)[C@@H]1C[C@@H]3O)C(C)C(=O)O (stereo not given in full) [CAMPHORATIN A] |  |  |  |  |  | Not Active | EC50 (KB [6]; kb): Not Active
C=C(CC[C@@H](C)[C@H]1CC[C@H]2C3=C(C(=O)C[C@]12C)[C@@]1(C)CC[C@@H](O)[C@@H](C)[C@@H]1C[C@@H]3O)C(C)C(=O)O (stereo not given in full) [CAMPHORATIN B] |  | 15.7 µM | 32.1 µM |  | Not Active | Not Active | 
C=C(CC[C@@H](C)[C@H]1CC[C@H]2C3=C(C(=O)C[C@]12C)[C@@]1(C)CC[C@@H](O)[C@](C)(O)[C@@H]1CC3=O)C(C)C(=O)O (stereo not given in full) [CAMPHORATIN C] | 0.3 µM |  |  | 2.3 µM |  |  | 
C=C(CC[C@@H](C)[C@H]1CC[C@H]2C3=C(C(=O)C[C@]12C)[C@@]1(C)CCC(=O)[C@@H](C)[C@@H]1C[C@@H]3O)C(C)C(=O)O (stereo not given in full) [CAMPHORATIN D] |  | 4.2 µM | 22.6 µM |  | Not Active | Not Active | EC50 (KB [2]; kb): Not Active
C=C(CC[C@@H](C)[C@H]1CC[C@H]2C3=C(C(=O)C[C@]12C)[C@@]1(C)CC[C@@H](O)[C@@H](C)[C@@H]1CC3=O)C(C)C(=O)OC (stereo not given in full) [CAMPHORATIN E] | 0.45 µM |  |  | 2.7 µM |  |  | 
C=C(CC[C@@H](C)[C@H]1CC[C@H]2C3=C(C(=O)C[C@]12C)[C@@]1(C)CCC(=O)[C@@H](C)[C@@H]1C[C@@H]3O)C(C)C(=O)OC (stereo not given in full) [CAMPHORATIN F] | 2 µM | 2.5 µM | 11.2 µM | 2.9 µM | Not Active |  | 
C=C(CC[C@@H](C)[C@H]1CC[C@H]2C3=C(C(=O)C[C@]12C)[C@@]1(C)CCC(=O)[C@@H](C)[C@@H]1C[C@H]3O)C(C)C(=O)O (stereo not given in full) [CAMPHORATIN G] | 15 µM |  |  | 17.5 µM |  |  | 
C=C(CC[C@@H](C)[C@H]1CC[C@H]2C3=C(C(=O)C[C@]12C)[C@@]1(C)CCC(=O)[C@@H](C)[C@@H]1CC3)C(C)C [CAMPHORATIN H] |  |  |  |  |  | Not Active | EC50 (KB [2]; kb): Not Active
C[C@H](/C=C/[C@H](C)[C@H](C)CO)[C@H]1CC[C@H]2C3=CC[C@H]4CC(=O)CC[C@]4(C)[C@H]3CC[C@]12C [CAMPHORATIN I] |  | 12.7 µM | 17.5 µM |  | Not Active | Not Active | EC50 (KB [2]; kb): Not Active
C=C(CC[C@@H](C)[C@H]1CC[C@@H]2C3=C(C(=O)C[C@@]21C)[C@@]1(C)CCC(=O)[C@@H](C)[C@@H]1CC3)C(C)C(=O)OC (stereo not given in full) [CAMPHORATIN J] |  | 1.6 µM | 15.8 µM |  | Not Active | Not Active | EC50 (KB [2]; kb): Not Active
c1ccc2c(c1)[I+]c1ccccc1-2 [DIPHENYLENEIODONIUM] |  |  |  |  |  |  | IC50 (BV-2 [1]; [8]): 0.4 µM
CC(C)[C@@H](C)/C=C/[C@@H](C)[C@H]1CC[C@@H]2[C@]1(C)CC[C@H]1[C@]23C=C[C@]2(C[C@@H](O)CC[C@]12C)OO3 [ERGOSTEROL PEROXIDE] |  | 6.3 µM | 20.3 µM |  | Not Active |  | 
CC(C)[C@@H](C)/C=C/[C@@H](C)[C@H]1CC[C@H]2C3=CC=C4C[C@@H](O)CC[C@]4(C)[C@H]3CC[C@]12C [ERGOSTEROL] |  | 30.6 µM | 27.9 µM |  | Not Active |  | 
COc1cc([C@@H]2c3cc4c(cc3[C@@H](O[C@@H]3O[C@@H]5CO[C@@H](C)O[C@H]5[C@H](O)[C@H]3O)[C@H]3COC(=O)[C@H]23)OCO4)cc(OC)c1O [ETOPOSIDE] | 4.5 µM |  |  | > 36 µM |  |  | 
C=C(CC[C@@H](C)[C@H]1CC[C@H]2C3=C(C[C@H](O)[C@]12C)[C@@]1(C)CC[C@@H](O)[C@@H](C)[C@@H]1CC3=O)C(C)C(=O)OC (stereo not given in full) [METHYL ANTCINATE H] |  | 2.5 µM | 18.1 µM |  |  | Not Active | IC50 (BV-2 [1]; [8]): 16 µM; EC50 (KB [2]; kb): Not Active
C=C(CC[C@@H](C)[C@H]1CC[C@H]2C3=C(C(=O)C[C@]12C)[C@@]1(C)CCC(=O)[C@@H](C)[C@@H]1CC3=O)C(C)C(=O)OC (stereo not given in full) [ZHANKUIC ACID A METHYL ESTER] | > 20 µM | 0.6 µM | 8.4 µM | > 20 µM | Not Active |  | inhibition at 20 µM [7]: 25%; inhibition at 20 µM (KB [6]; Homo sapiens, KB, 72 h): 21%
C=C(CC[C@@H](C)[C@H]1CC[C@H]2C3=C(C(=O)C[C@]12C)[C@@]1(C)CCC(=O)[C@@H](C)[C@@H]1CC3=O)C(C)C(=O)O (stereo not given in full) [ZHANKUIC ACID A] | 3 µM | 3.6 µM | 22.1 µM | 6.2 µM | Not Active |  | 
C=C(CC[C@@H](C)[C@H]1CC[C@H]2C3=C(C(=O)C[C@]12C)[C@@]1(C)CC[C@@H](O)[C@@H](C)[C@@H]1CC3=O)C(C)C(=O)O (stereo not given in full) [ZHANKUIC ACID B] | 7.3 µM | 9.6 µM |  | 8.5 µM | Not Active |  | IC50 ([4]; pmnc): Not Active
C=C(CC[C@@H](C)[C@H]1CC[C@H]2C3=C(C(=O)[C@H](O)[C@]12C)[C@@]1(C)CC[C@@H](O)[C@@H](C)[C@@H]1CC3=O)C(C)C(=O)O (stereo not given in full) [ZHANKUIC ACID C] | 15.5 µM | 16.2 µM |  | 6.4 µM |  |  | IC50 (BV-2 [1]; [8]): 40.3 µM; IC50 ([4]; pmnc): Not Active
